From ChEMBL document CHEMBL1129955, “Structure-activity relationships of alkyl- and alkoxy-substituted 1,4-dihydroquinoxaline-2,3-diones: potent and systemically active antagonists for the glycine site of the NMDA receptor” (J Med Chem, 1997)

Columns and labels:
[1] = target: Glutamate receptor ionotropic, NMDA 1 (Rattus norvegicus, UniProt P35439); assay: Potency for the N-methyl-D-aspartate glutamate receptor 1 glycine site by displacement of [3H]5,7-dichlorokynurenic acid (DCKA) binding in rat brain cortical membranes.; type: cell membranes, Membrane
Mus musculus = organism: Mus musculus; assay: Anticonvulsant activity was measured by mouse maximal electroshock (MES) assay.; type: functional
Method in brief: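 Mice; compounds dissolved in 0.05 M Tris, given iv; tested at peak activity 2 min after injection (one compound with slower onset tested at 15 min). Maximal electroshock seizure protection scored; ED50 by Litchfield and Wilcoxon analysis.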

[2] = Partition coefficient (logP); type: physicochemical; details: octanol/water
[3] = Selectivity index for the inhibition of NMDA receptors was estimated by dividing Kb AMPA by Kb NMDA
[4] = target: T1, Glutamate receptor ionotropic, AMPA (Rattus norvegicus) (UniProt P19491+P19492+P19493+P19490); assay: Dissociation constant(Kb) for Ionotropic glutamate receptor AMPA as inhibition of currents activated by 10 uM AMPA in Xenopus oocytes expressing rat cerebral cortex poly(A)+ RNA; type: functional, cell-based; details: Oocyte
[5] = target: T1, Glutamate receptor ionotropic, AMPA (Rattus norvegicus); assay: Dissociation constant(Kb) for Ionotropic glutamate receptor AMPA was determined from inhibition of currents activated by 10(uM) AMPA in Xenopus oocytes expressing rat cerebral cortex poly(A)+ RNA; type: functional, cell-based; details: Oocyte

Structure (SMILES) | IC50 [1] [nM] | also measured
CCOc1c(F)cc2nc(O)c(O)nc2c1[N+](=O)[O-] | 3600 | 
COc1cc2[nH]c(=O)c(=O)[nH]c2c(O)c1OC | 17000 | 
Cc1c(Cl)cc2nc(O)c(O)nc2c1[N+](=O)[O-] |  | ED50 (Mus musculus): 1.2 mg/kg; Selectivity index [3]: 440; Kb [4]: 3500 nM
Oc1nc2cc3c(cc2nc1O)CCC3 | 15000 | 
Cc1cc([N+](=O)[O-])c2[nH]c(=O)c(=O)[nH]c2c1 | 9300 | 
COc1cc2[nH]c(=O)c(=O)[nH]c2cc1OC | 17000 | 
Cc1c(C#N)cc2nc(O)c(O)nc2c1[N+](=O)[O-] |  | Kb [5]: 590 nM; Selectivity index [3]: 20
Oc1cc2nc(O)c(O)nc2cc1O | > 100000 | 
O=c1[nH]c2cc3c(c([N+](=O)[O-])c2[nH]c1=O)CCC3 | 3100 | 
CCCCOc1c(F)cc2nc(O)c(O)nc2c1[N+](=O)[O-] | 4300 | 
COc1cc2[nH]c(=O)c(=O)[nH]c2c(OC(C)=O)c1OC | 53000 | 
Oc1nc2cc3c(cc2nc1O)OCO3 | > 100000 | 
O=c1[nH]c2cc3ccccc3cc2[nH]c1=O | 16000 | 
N#Cc1cc([N+](=O)[O-])c2[nH]c(=O)c(=O)[nH]c2c1 | 2800 | 
Cc1cc2[nH]c(=O)c(=O)[nH]c2cc1C | 3300 | 
O=[N+]([O-])c1c(OCCCc2ccccc2)c(F)cc2nc(O)c(O)nc12 | 4000 | 
Nc1c(F)cc2nc(O)c(O)nc2c1[N+](=O)[O-] | 11000 | 
O=[N+]([O-])c1c2c(cc3nc(O)c(O)nc13)CCC2 |  | Kb [5]: 17000 nM; Selectivity index [3]: 20

Now from value to compound, other results behind:

IC50 [1] [nM] | Structure (SMILES) | also measured
95 | Cc1c(F)cc2nc(O)c(O)nc2c1[N+](=O)[O-] | ED50 (Mus musculus): 1.8 mg/kg; logP [2]: 0.08
130 | CCc1c(Cl)cc2nc(O)c(O)nc2c1[N+](=O)[O-] | 
4.7 | Cc1c(Cl)cc2[nH]c(=O)c(=O)[nH]c2c1[N+](=O)[O-] | logP [2]: 0.49
64 | COc1c(Br)cc2[nH]c(=O)c(=O)[nH]c2c1[N+](=O)[O-] | 
640 | CCSc1c(Cl)cc2nc(O)c(O)nc2c1[N+](=O)[O-] | 
150 | Cc1c(Cl)cc2nc(O)c(O)nc2c1N | 
29 | CCc1cc2nc(O)c(O)nc2c([N+](=O)[O-])c1Cl | ED50 (Mus musculus): 4.5 mg/kg; logP [2]: 0.92
29 | Cc1cc2nc(O)c(O)nc2c([N+](=O)[O-])c1C | ED50 (Mus musculus): 2.6 mg/kg; Selectivity index [3]: 79; Kb [4]: 3100 nM; logP [2]: 0.58
150 | COc1c(Cl)cc2[nH]c(=O)c(=O)[nH]c2c1[N+](=O)[O-] | 
73 | Cc1c(C#N)cc2[nH]c(=O)c(=O)[nH]c2c1[N+](=O)[O-] | 
82 | CCc1cc2nc(O)c(O)nc2c([N+](=O)[O-])c1Br | ED50 (Mus musculus): 11 mg/kg; logP [2]: 1.04
1000 | COc1cc2nc(O)c(O)nc2cc1Br | 
1400 | CCc1cc2[nH]c(=O)c(=O)[nH]c2cc1Cl | 
1800 | CCc1cc2[nH]c(=O)c(=O)[nH]c2cc1CC | 
1900 | COc1c(F)cc2[nH]c(=O)c(=O)[nH]c2c1[N+](=O)[O-] | 
160 | CCc1cc2[nH]c(=O)c(=O)[nH]c2c([N+](=O)[O-])c1CC | 
8.7 | Cc1c(Br)cc2nc(O)c(O)nc2c1[N+](=O)[O-] | ED50 (Mus musculus): 2 mg/kg; logP [2]: 0.61
20 | O=[N+]([O-])c1c(Br)c(Br)cc2nc(O)c(O)nc12 | ED50 (Mus musculus): 7.3 mg/kg; logP [2]: 0.74
5.9 | O=c1[nH]c2cc(Cl)c(Cl)c([N+](=O)[O-])c2[nH]c1=O [LICOSTINEL] | ED50 (Mus musculus): 4 mg/kg; logP [2]: 0.21
45 | Cc1cc2nc(O)c(O)nc2c([N+](=O)[O-])c1Cl | ED50 (Mus musculus): 1.9 mg/kg; logP [2]: 0.44
780 | Cc1cc2nc(O)c(O)nc2cc1Cl | 
